Results from ChEMBL document CHEMBL1128714, “Synthesis and anti-HIV activity of 1,1'-dideoxygossypol and related compounds” (J Med Chem, 1995).

Legend:
HeLa [1] = test: Highest concentration at which no visible changes in cell morphology or monolayer adhesion was detected.; type: functional, Homo sapiens
HeLa [2] = test: Compound was evaluated for the anti HIV activity in HT46c (HeLaT4+) cells as host cells for H9/HIV-IIIB strain of the HIV-1 virus; anti HIV activity masked by cytotoxicity; type: functional, cell-based, Homo sapiens
HeLa [3] = test: Compound was evaluated for the anti HIV activity in HT46c (HeLaT4+) cells as host cells for H9/HIV-IIIB strain of the HIV-1 virus; type: functional, cell-based; conditions: Homo sapiens
In short: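 HT46c (HeLaT4+) cells were plated at 5×10^4 cells/well in RPMI 1640 with 10% FBS and attached overnight. They were infected with HIV-1 H9/HIV-IIIB at an input giving 100–200 foci/well in positive controls by day 3. Compound was tested at 0.01, 0.1, 1.0, 5.0 and 20 μM for 3 days at 37 °C, 5% CO2. Foci were counted by focal immunoassay on methanol-fixed monolayers, and EC50 was derived.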

Compound	TC (HeLa [1]) [µM]	EC50 (HeLa [2])	EC50 (HeLa [3]) [µM]
Cc1ccc2c(C(=O)O)c(O)c(O)c(C(C)C)c2c1	>20		
Cc1cc2c(C(C)C)c(O)c(O)c(C=O)c2cc1-c1cc2c(C=O)c(O)c(O)c(C(C)C)c2cc1C	>1	anti HIV activity masked by cytotoxicity	
Cc1cc2c(C(C)C)c(O)c(O)c(C(=O)O)c2cc1-c1cc2c(C(=O)O)c(O)c(O)c(C(C)C)c2cc1C	>5		0.7
Cc1ccc2c(C=O)c(O)c(O)c(C(C)C)c2c1	>1		20
